Data on 15 compounds can be found in PMC4132832 (Biochemical pharmacology, 2013).

For the experiment, the target named is Kir6.1/SUR2B channel (Rattus norvegicus, UniProt Q63664). The experiment can be described thus: whole-cell voltage clamp, HEK293. The format is cell-based. Put shortly: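 Rat Kir6.1 and SUR2B co-expressed in HEK293 with GFP marker, whole-cell patched at room temperature, holding 0 mV, 600-ms steps to -80 mV, symmetric 145 mM K+. Bath: K-gluconate/KCl, EGTA, glucose, HEPES pH 7.4. Pipette adds 1 mM K2ATP, 0.5 mM NaADP and 1 mM MgCl2. Plateau current normalized to the pinacidil/glibenclamide window. IC50 from Hill fit.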
Sequence of Kir6.1/SUR2B channel (Q63664 whole entry): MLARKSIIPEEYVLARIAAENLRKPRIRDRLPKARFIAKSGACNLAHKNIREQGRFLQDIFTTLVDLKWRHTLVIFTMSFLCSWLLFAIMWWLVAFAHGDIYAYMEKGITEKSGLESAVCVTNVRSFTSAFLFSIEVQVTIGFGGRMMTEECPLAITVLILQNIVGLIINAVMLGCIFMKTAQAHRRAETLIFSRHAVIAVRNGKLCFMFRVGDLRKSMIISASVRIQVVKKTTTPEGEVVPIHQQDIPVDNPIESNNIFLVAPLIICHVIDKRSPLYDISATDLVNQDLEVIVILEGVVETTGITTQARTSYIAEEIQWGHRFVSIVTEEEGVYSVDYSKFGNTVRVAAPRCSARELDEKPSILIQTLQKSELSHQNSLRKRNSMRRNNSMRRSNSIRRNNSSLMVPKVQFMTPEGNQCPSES
Sequence of Kir6.1/SUR2B channel (P70170 whole entry partner): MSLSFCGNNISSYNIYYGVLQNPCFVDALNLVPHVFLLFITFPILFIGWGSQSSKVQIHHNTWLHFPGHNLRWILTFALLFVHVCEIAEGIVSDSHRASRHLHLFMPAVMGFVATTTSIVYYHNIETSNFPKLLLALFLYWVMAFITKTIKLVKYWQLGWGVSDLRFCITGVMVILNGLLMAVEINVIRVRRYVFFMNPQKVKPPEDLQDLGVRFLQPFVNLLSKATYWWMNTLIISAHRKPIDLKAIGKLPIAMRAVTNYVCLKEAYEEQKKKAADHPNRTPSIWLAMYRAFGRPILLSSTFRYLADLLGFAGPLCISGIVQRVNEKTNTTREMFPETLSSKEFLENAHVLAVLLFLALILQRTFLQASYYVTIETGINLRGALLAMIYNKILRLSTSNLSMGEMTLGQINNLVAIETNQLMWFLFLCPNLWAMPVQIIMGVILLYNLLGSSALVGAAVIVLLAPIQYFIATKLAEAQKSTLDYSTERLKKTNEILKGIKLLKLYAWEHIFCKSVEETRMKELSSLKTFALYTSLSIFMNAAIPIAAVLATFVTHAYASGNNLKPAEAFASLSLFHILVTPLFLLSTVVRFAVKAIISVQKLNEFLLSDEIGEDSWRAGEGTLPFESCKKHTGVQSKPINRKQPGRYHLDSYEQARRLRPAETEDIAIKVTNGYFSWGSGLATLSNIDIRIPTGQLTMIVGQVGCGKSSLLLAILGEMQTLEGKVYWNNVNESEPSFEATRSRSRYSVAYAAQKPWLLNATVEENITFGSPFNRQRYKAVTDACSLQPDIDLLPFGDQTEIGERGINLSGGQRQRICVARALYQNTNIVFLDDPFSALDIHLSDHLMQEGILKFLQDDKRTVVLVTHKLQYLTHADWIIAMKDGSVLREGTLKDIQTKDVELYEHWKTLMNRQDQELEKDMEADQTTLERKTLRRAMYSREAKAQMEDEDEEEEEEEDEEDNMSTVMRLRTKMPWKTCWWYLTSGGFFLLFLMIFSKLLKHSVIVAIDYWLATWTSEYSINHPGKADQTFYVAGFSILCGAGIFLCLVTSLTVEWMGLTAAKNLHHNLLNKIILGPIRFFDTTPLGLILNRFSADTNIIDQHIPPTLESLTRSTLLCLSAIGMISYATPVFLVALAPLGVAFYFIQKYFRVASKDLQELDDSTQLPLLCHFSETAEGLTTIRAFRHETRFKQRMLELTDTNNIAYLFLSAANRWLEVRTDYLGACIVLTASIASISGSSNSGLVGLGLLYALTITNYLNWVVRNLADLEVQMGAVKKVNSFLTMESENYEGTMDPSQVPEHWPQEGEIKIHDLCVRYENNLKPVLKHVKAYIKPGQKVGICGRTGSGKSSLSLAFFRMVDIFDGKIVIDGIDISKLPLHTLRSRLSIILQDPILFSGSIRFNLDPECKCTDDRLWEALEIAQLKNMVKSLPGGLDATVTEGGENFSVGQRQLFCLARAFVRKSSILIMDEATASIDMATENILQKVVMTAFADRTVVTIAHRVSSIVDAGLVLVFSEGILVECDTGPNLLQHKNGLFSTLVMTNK

Counter-ions that a name gives are not always drawn.

`CCOc1ccc(C=C2SC(=O)N(CCN)C2=O)cc1` [A6355, 3-(2-aminoethyl)-5-[(4-ethoxyphenyl)methylidene]-1,3-thiazolidine-2,4-dione hydrochloride]: the half-inhibitory concentration (IC50) stood at 8 µM.
The compound `O=C1NC(=O)/C(=C/c2ccc3nccnc3c2)S1` [AS605240, (5Z)-5-(quinoxalin-6-ylmethylidene)-1,3-thiazolidine-2,4-dione] showed an IC50 of 60 µM.
Turning to `O=C1NC(=O)/C(=C/c2ccc(-c3ccc(F)cc3O)o2)S1` [AS-252424, (5Z)-5-[[5-(4-fluoro-2-hydroxyphenyl)furan-2-yl]methylidene]-1,3-thiazolidine-2,4-dione], it took 4 µM to reach half-maximal inhibition (IC50).
`O=C1NC(=O)C(Cc2ccc(O)cc2)S1` (stereo not drawn) [CDS005865, 5-(4-hydroxybenzyl)-2,4-thiazolidinedione]: the IC50 is over 100 µM.
Then `CCc1ccc(C(=O)COc2ccc(CC3SC(=O)NC3=O)cc2)nc1` (stereo not drawn) [Cay10415, 5-[[4-[2-(5-ethylpyridin-2-yl)-2-oxoethoxy]phenyl]methyl]-1,3-thiazolidine-2,4-dione], with 15 µM; and `CC1(COc2ccc(CC3SC(=O)NC3=O)cc2)CCCCC1` (stereo not drawn) [Ciglitazone, 5-[[4-[(1-methylcyclohexyl)methoxy]phenyl]methyl]-1,3-thiazolidine-2,4-dione], with 120 µM; and `Cc1oc(-c2ccccc2)nc1CCC(=O)c1ccc(CC2SC(=O)NC2=O)cc1` (stereo not drawn) [Darglitazone, 5-[[4-[3-(5-methyl-2-phenyl-1,3-oxazol-4-yl)propanoyl]phenyl]methyl]-1,3-thiazolidine-2,4-dione], with 25 µM.
For `O=C1NC(=O)C(Cc2ccc3c(c2)CC[C@H](Cc2ccccc2)O3)S1` (stereo partly drawn) [Englitazone, 5-[(2-benzyl-3,4-dihydro-2H-chromen-6-yl)methyl]-1,3-thiazolidine-2,4-dione], the IC50 amounted to 7 µM.
With `CC(C)OC(=O)C(C)(C)Oc1ccc(C(=O)c2ccc(Cl)cc2)cc1` [Fenofibrate, propan-2-yl 2-[4-(4-chlorobenzoyl)phenoxy]-2-methylpropanoate] the figure was 80 µM; with `Cc1cc(SCc2sc(-c3ccc(C(F)(F)F)c(F)c3)nc2C)ccc1OCC(=O)O` [GW0742, 2-[4-[[2-[3-fluoro-4-(trifluoromethyl)phenyl]-4-methyl-1,3-thiazol-5-yl]methylsulfanyl]-2-methylphenoxy]acetic acid], 80 µM.
`Cc1cc(SCc2sc(-c3ccc(C(F)(F)F)cc3)nc2C)ccc1OCC(=O)O` [GW501516, 2-[2-methyl-4-[[4-methyl-2-[4-(trifluoromethyl)phenyl]-1,3-thiazol-5-yl]methylsulfanyl]phenoxy]acetic acid] yielded an IC50 of 120 µM.
Regarding `Cc1ccc(C)c(OCCCC(C)(C)C(=O)O)c1` [Gemfibrozil, 5-(2,5-dimethylphenoxy)-2,2-dimethylpentanoic acid], the IC50 turned out to be 290 µM.
With `CCc1ccc(CCOc2ccc(CC3SC(=O)NC3=O)cc2)nc1` (stereo not drawn) [Pioglitazone, 5-[[4-[2-(5-ethylpyridin-2-yl)ethoxy]phenyl]methyl]-1,3-thiazolidine-2,4-dione], the IC50 is 95 µM.
As for `CN(CCOc1ccc(CC2SC(=O)NC2=O)cc1)c1ccccn1` (stereo not drawn) [Rosiglitazone, 5-[[4-[2-[methyl(pyridin-2-yl)amino]ethoxy]phenyl]methyl]-1,3-thiazolidine-2,4-dione], the midpoint of inhibition, the IC50, lay at 12 µM.
Then `Cc1c(C)c2c(c(C)c1O)CCC(C)(COc1ccc(CC3SC(=O)NC3=O)cc1)O2` (stereo not drawn) [Troglitazone, 5-[[4-[(6-hydroxy-2,5,7,8-tetramethyl-3,4-dihydrochromen-2-yl)methoxy]phenyl]methyl]-1,3-thiazolidine-2,4-dione], with 100 µM.

For orientation: IC50 means the concentration that inhibits the measured activity by half. Read a low IC50 as inhibition by little substance.
